Assay results published in ChEMBL document CHEMBL4396917, “Synthesis and biological evaluation of novel benzylidene-succinimide derivatives as noncytotoxic antiangiogenic inhibitors with anticolorectal cancer activity in vivo” (Eur J Med Chem, 2019).
Calls of active or inactive are those of the source. The rule behind the calls is not given here.

Experiments:
NCM460 = experiment: Cytotoxicity against human NCM460 cells assessed as reduction in cell growth after 72 hrs by MTT assay; type: cell-based; details: NCM460, 72 h
HCT-116 = experiment: Cytotoxicity against human HCT116 cells assessed as reduction in cell growth after 72 hrs by MTT assay; type: cell-based; details: HCT-116, 72 h
Mus musculus = experiment: Antiangiogenic activity in Matrigel plug angiogenic Balb/c mouse model assessed as impaired vascularization by measuring loss of red colour in VEGF-supplemented matrigel at 20 to 60 mg/kg, sc measured after 15 days; type: functional, organism-based
Outline: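 Balb/c nude mice (6–8 weeks), three groups, injected subcutaneously with 400 μL Matrigel alone or with VEGF (250 ng/mL) and/or compound; after 15 days plugs removed, weighed and photographed.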

SW480 = experiment: Cytotoxicity against human SW480 cells assessed as reduction in cell growth after 72 hrs by MTT assay; type: cell-based; details: SW480, 72 h
Chorioallantoic membrane [1] = experiment: Antiangiogenic activity in Leghorn chicken fertilized egg chorioallantoic membrane at 10 nM/egg measured after 48 hrs by CAM assay; type: functional, tissue-based; details: Gallus gallus
Outline: (§1)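 Fertile Leghorn eggs incubated at 37.8°C, 40% humidity; window opened on day 7; compound, sunitinib or 0.9% NaCl mixed with DMSO applied on filter paper onto CAM; 48 h incubation, methanol fixation, photography; nascent vessels counted.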

HUVEC [2] = experiment: Antiangiogenic activity against VEGF-induced HUVEC assessed as inhibition of cell proliferation preincubated for 30 mins followed by VEGF addition measured after 24 hrs by MTT assay; type: functional, cell-based; details: Homo sapiens
Outline: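 HUVECs seeded 24 h, starved 16 h in M200 with 2% FBS, pretreated 30 min with compound at 0.1, 1, 10, 20 or 40 μM, then stimulated with VEGF (25 ng/mL) for 24 h; viability read by MTT; IC50 determined.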

Chorioallantoic membrane [3] = experiment: Antiangiogenic activity in Leghorn chicken fertilized egg chorioallantoic membrane measured after 48 hrs by CAM assay; type: functional, tissue-based; details: Gallus gallus; outline: as §1
HUVEC [4] = experiment: Antiangiogenic activity against HUVEC assessed as inhibition of cell proliferation measured […] by MTT assay; type: functional, cell-based; details: Homo sapiens, 0.5 h

SMILES	IC50 (NCM460)	IC50 (HCT-116)	Activity (Mus musculus)	IC50 (SW480)	Activity (Chorioallantoic membrane [1])	IC50 (HUVEC [2])	Activity (Chorioallantoic membrane [3])	IC50 (HUVEC [4])
COc1ccc(NC(=O)c2cccc(CC3CC(=O)N(c4ccc(C)cc4)C3=O)c2)cc1 (stereo not given)	> 100 µM	> 100 µM	Active	> 100 µM	–	–	–	–
CCCCCN1C(=O)C/C(=C\c2cccc(C(=O)Nc3ccc(OC)cc3)c2)C1=O	> 100 µM	> 100 µM	–	> 100 µM	–	–	–	–
O=C(Nc1ccc(Cl)cc1)c1cccc(/C=C2\CC(=O)N(Cc3ccccc3)C2=O)c1	> 100 µM	> 100 µM	–	> 100 µM	–	–	–	–
O=C(Nc1cccc(F)c1)c1cccc(/C=C2\CC(=O)N(c3ccccc3)C2=O)c1	> 100 µM	> 100 µM	–	> 100 µM	–	–	–	–
O=C(NC1CCCCC1)c1cccc(/C=C2\CC(=O)N(c3ccccc3)C2=O)c1	> 100 µM	> 100 µM	–	> 100 µM	Active	–	–	–
CCCCN1C(=O)C/C(=C\c2cccc(C(=O)Nc3cccc(CC)c3)c2)C1=O	> 100 µM	75.3 µM	–	83.2 µM	–	–	–	–
CCc1cccc(NC(=O)c2cccc(/C=C3\CC(=O)N(c4ccc(C)cc4)C3=O)c2)c1	> 100 µM	41.5 µM	–	65.3 µM	–	–	–	–
CCOc1ccc(NC(=O)c2cccc(/C=C3\CC(=O)N(Cc4ccccc4)C3=O)c2)cc1	> 100 µM	41.7 µM	–	73.2 µM	–	–	–	–
CCc1ccc(NC(=O)c2cccc(/C=C3\CC(=O)N(c4ccccc4)C3=O)c2)cc1	> 100 µM	> 100 µM	–	> 100 µM	–	–	–	–
Cc1ccc(NC(=O)c2cccc(/C=C3\CC(=O)N(c4ccccc4)C3=O)c2)cc1C	> 100 µM	> 100 µM	–	> 100 µM	–	–	–	–
O=C(Nc1ccc(OC(F)F)cc1)c1cccc(/C=C2\CC(=O)N(c3ccccc3)C2=O)c1	> 100 µM	> 100 µM	–	> 100 µM	–	–	–	–
Cc1ccc(NC(=O)c2cccc(/C=C3\CC(=O)N(c4ccccc4)C3=O)c2)cc1	> 100 µM	> 100 µM	–	> 100 µM	–	–	–	–
Cc1ccc(N2C(=O)C/C(=C\c3cccc(C(=O)Nc4cccc(F)c4)c3)C2=O)cc1	> 100 µM	> 100 µM	–	96.9 µM	–	–	–	–
O=C(NCc1ccccc1)c1cccc(/C=C2\CC(=O)N(c3ccccc3)C2=O)c1	> 100 µM	> 100 µM	–	> 100 µM	Active	–	–	–
COc1ccc(OC)c(NC(=O)c2cccc(/C=C3\CC(=O)N(c4ccccc4)C3=O)c2)c1	> 100 µM	> 100 µM	–	> 100 µM	–	–	–	–
O=C(Nc1ccc(Cl)cc1)c1cccc(/C=C2\CC(=O)N(c3ccccc3)C2=O)c1	> 100 µM	> 100 µM	–	> 100 µM	Active	–	–	–

SMILES	IC50 (NCM460)	IC50 (HCT-116)	Activity (Mus musculus)	IC50 (SW480)	Activity (Chorioallantoic membrane [1])	IC50 (HUVEC [2])	Activity (Chorioallantoic membrane [3])	IC50 (HUVEC [4])
CCN(CC)CCNC(=O)c1c(C)[nH]c(/C=C2\C(=O)Nc3ccc(F)cc32)c1C [SUNITINIB]	–	–	–	–	–	3.63 µM	Active	6.46 µM
O=C(Nc1ccccc1)c1cccc(/C=C2\CC(=O)N(c3ccccc3)C2=O)c1	> 100 µM	> 100 µM	–	> 100 µM	–	–	–	–
Cc1ccc(N2C(=O)C/C(=C\c3cccc(C(=O)Nc4ccc(Cl)cc4)c3)C2=O)cc1	> 100 µM	> 100 µM	–	> 100 µM	–	–	–	–
CCc1cccc(NC(=O)c2cccc(/C=C3\CC(=O)N(Cc4ccccc4)C3=O)c2)c1	> 100 µM	80.6 µM	–	91.5 µM	–	–	–	–
O=C(Nc1ccc(F)cc1)c1cccc(/C=C2\CC(=O)N(c3ccccc3)C2=O)c1	> 100 µM	> 100 µM	–	> 100 µM	–	–	–	–
Cc1cccc(NC(=O)c2cccc(/C=C3\CC(=O)N(c4ccccc4)C3=O)c2)c1	> 100 µM	> 100 µM	–	> 100 µM	–	–	–	–
COc1ccc(NC(=O)c2cccc(/C=C3\CC(=O)N(c4ccccc4)C3=O)c2)c(C)c1	> 100 µM	> 100 µM	–	> 100 µM	–	–	–	–
COc1ccc(NC(=O)c2cccc(/C=C3\CC(=O)N(c4ccccc4)C3=O)c2)cc1	> 100 µM	> 100 µM	–	> 100 µM	Active	–	–	–
CCCCNC(=O)c1cccc(/C=C2\CC(=O)N(Cc3ccccc3)C2=O)c1	> 100 µM	95 µM	–	> 100 µM	–	–	–	–
O=C(c1cccc(/C=C2\CC(=O)N(c3ccccc3)C2=O)c1)N1CCCC1	> 100 µM	> 100 µM	–	> 100 µM	Active	–	–	–
CCc1cccc(NC(=O)c2cccc(/C=C3\CC(=O)N(c4ccccc4)C3=O)c2)c1	> 100 µM	81.2 µM	–	88.6 µM	–	–	–	–
O=C(c1cccc(/C=C2\CC(=O)N(c3ccccc3)C2=O)c1)N1CCOCC1	> 100 µM	> 100 µM	–	> 100 µM	Active	–	–	–
CSc1cccc(NC(=O)c2cccc(/C=C3\CC(=O)N(c4ccccc4)C3=O)c2)c1	> 100 µM	65.2 µM	–	74.3 µM	–	–	–	–
COc1cc(NC(=O)c2cccc(/C=C3\CC(=O)N(c4ccccc4)C3=O)c2)cc(OC)c1OC	> 100 µM	> 100 µM	–	> 100 µM	–	–	–	–
CCOc1ccc(NC(=O)c2cccc(/C=C3\CC(=O)N(c4ccccc4)C3=O)c2)cc1	> 100 µM	84.8 µM	–	91.5 µM	–	–	–	–
